Experimental data taken from ChEMBL document CHEMBL3097999, “Synthesis and biological evaluation of novel substituted 1,3,4-thiadiazole and 2,6-di aryl substituted imidazo [2,1-b] [1,3,4] thiadiazole derivatives” (2014).

How the values were obtained:
Assay type in all cases: functional
Conditions in all cases: read-out: DIZ
Escherichia coli [1] = experiment: Antimicrobial activity against Escherichia coli at 0.5 mg/ml by well plate method
Procedure, shortened: (§1)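 Agar well-plate diffusion against E. coli, B. subtilis and P. aeruginosa. Test compounds dissolved in DMSO at 1 and 0.5 mg/mL and placed in wells. Streptomycin was the reference drug. Read-out is the zone of inhibition.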

Pseudomonas aeruginosa [2] = experiment: Antimicrobial activity against Pseudomonas aeruginosa at 0.5 mg/ml by well plate method; procedure, shortened: as §1
Escherichia coli [3] = experiment: Antimicrobial activity against Escherichia coli at 1 mg/ml by well plate method; procedure, shortened: as §1
Pseudomonas aeruginosa [4] = experiment: Antimicrobial activity against Pseudomonas aeruginosa at 1 mg/ml by well plate method; procedure, shortened: as §1
Bacillus subtilis [5] = experiment: Antimicrobial activity against Bacillus subtilis at 1 mg/ml by well plate method; procedure, shortened: as §1
Bacillus subtilis [6] = experiment: Antimicrobial activity against Bacillus subtilis at 0.5 mg/ml by well plate method; procedure, shortened: as §1
[7] = test system: Chrysosporium keratinophilum; experiment: Antimicrobial activity against Chrysosporium keratinophilum at 1 mg/ml by well plate method
Procedure, shortened: (§2)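 Fungal well-plate diffusion against Candida albicans, Aspergillus flavus and Chrysosporium keratinophilum. Compounds in DMSO at 1 and 0.5 mg/mL, with fluconazole as the reference drug. Activity scored as the zone of inhibition.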

Candida albicans [8] = experiment: Antimicrobial activity against Candida albicans at 1 mg/ml by well plate method; procedure, shortened: as §2
Candida albicans [9] = experiment: Antimicrobial activity against Candida albicans at 0.5 mg/ml by well plate method; procedure, shortened: as §2
Aspergillus flavus [10] = experiment: Antimicrobial activity against Aspergillus flavus at 0.5 mg/ml by well plate method; procedure, shortened: as §2
Aspergillus flavus [11] = experiment: Antimicrobial activity against Aspergillus flavus at 1 mg/ml by well plate method; procedure, shortened: as §2
[12] = test system: Chrysosporium keratinophilum; experiment: Antimicrobial activity against Chrysosporium keratinophilum at 0.5 mg/ml by well plate method; procedure, shortened: as §2

| Structure (SMILES) | zone of inhibition at 500 µg/mL (Escherichia coli [1]) [mm] | zone of inhibition at 500 µg/mL (Pseudomonas aeruginosa [2]) [mm] | zone of inhibition at 1000 µg/mL (Escherichia coli [3]) [mm] | zone of inhibition at 1000 µg/mL (Pseudomonas aeruginosa [4]) [mm] | zone of inhibition at 1000 µg/mL (Bacillus subtilis [5]) [mm] | zone of inhibition at 500 µg/mL (Bacillus subtilis [6]) [mm] | zone of inhibition at 1000 µg/mL [7] [mm] | zone of inhibition at 1000 µg/mL (Candida albicans [8]) [mm] | zone of inhibition at 500 µg/mL (Candida albicans [9]) [mm] | zone of inhibition at 500 µg/mL (Aspergillus flavus [10]) [mm] | zone of inhibition at 1000 µg/mL (Aspergillus flavus [11]) [mm] | zone of inhibition at 500 µg/mL [12] [mm] |
| --- | --- | --- | --- | --- | --- | --- | --- | --- | --- | --- | --- | --- |
| COc1ccc(-c2cn3nc(-c4ccc(N5CCN(C)CC5)c([N+](=O)[O-])c4)sc3n2)cc1 | 4 | 3 | 6 | 5 | 5 | 3 | – | – | – | – | – | – |
| COc1ccc(-c2cn3nc(-c4ccc(N(C)C)c([N+](=O)[O-])c4)sc3n2)cc1 | 3 | 4 | 4 | 6 | 3 | 2 | 4 | 5 | 3 | 2 | 4 | 2 |
| COc1ccc(-c2cn3nc(-c4ccc(NCC5CCCO5)c([N+](=O)[O-])c4)sc3n2)cc1 (stereo unspecified) | 10 | 9 | 13 | 13 | 10 | 8 | 8 | 7 | 5 | 6 | 9 | 6 |
| COc1ccc(-c2cn3nc(-c4ccc(NC5CCCCC5)c([N+](=O)[O-])c4)sc3n2)cc1 | 9 | 7 | 11 | 9 | 10 | 7 | 7 | 9 | 7 | 6 | 8 | 5 |
| COc1ccc(-c2cn3nc(-c4ccc(NCc5ccc(F)cc5F)c([N+](=O)[O-])c4)sc3n2)cc1 | 1 | 2 | 3 | 4 | 4 | 2 | 8 | 5 | 3 | 3 | 6 | 6 |
| COc1ccc(-c2cn3nc(-c4ccc(N5CCCC5)c([N+](=O)[O-])c4)sc3n2)cc1 | 5 | 4 | 8 | 6 | 9 | 7 | 6 | 7 | 5 | 5 | 7 | 4 |
| CCN(CC)c1ccc(-c2nn3cc(-c4ccc(OC)cc4)nc3s2)cc1[N+](=O)[O-] | 4 | 1 | 6 | 3 | 5 | 3 | 5 | 6 | 5 | 3 | 5 | 3 |
| CCCCNc1ccc(-c2nn3cc(-c4ccc(OC)cc4)nc3s2)cc1[N+](=O)[O-] | 3 | 5 | 5 | 7 | 6 | 4 | 3 | 3 | 2 | – | 2 | 1 |
| CC(C)(C)C(=O)Nc1nnc(-c2ccc(N3CCOCC3)c([N+](=O)[O-])c2)s1 | 10 | 10 | 12 | 13 | 11 | 9 | 4 | 5 | 3 | 2 | 5 | 2 |
